# Measurements reported in ChEMBL document CHEMBL1926569, “Novel (E)-1-(4-methyl-2-(alkylamino)thiazol-5-yl)-3-arylprop-2-en-1-ones as potent antimicrobial agents” (2011).
# Columns and labels:
# Aspergillus ochraceus [1] = assay: Antifungal activity against Aspergillus ochraceus after 72 hrs by serial dilution technique
# Penicillium ochrochloron [2] = assay: Antifungal activity against Penicillium ochrochloron ATCC 9112 after 72 hrs by serial dilution technique; format: functional; conditions: ATCC 9112, 72 h
# In short: (§1)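 Modified microdilution in 96-well plates. Fungi were kept on malt agar at 4 °C. Spores were washed off in sterile 0.85% saline with 0.1% Tween 80. Compounds were dissolved at 1 mg/ml in 5% DMSO with 0.1% Tween 80 and added to malt broth with inoculum. Plates were shaken at 160 rpm for 72 h at 28 °C. Duplicate, repeated three times.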
# Candida albicans [3] = assay: Antifungal activity against Candida albicans isolated from human incubated for 72 hrs followed by serial sub-cultivation for 72 hrs by serial dilution technique; format: functional
# In short: (§2)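 MFC: material from 72 h malt broth microdilution wells was serially sub-cultured into fresh broth plates and incubated a further 72 h at 28 °C. Fungicidal concentration is taken from growth after sub-culture. Duplicate, repeated three times.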
# Escherichia coli [4] = assay: Antibacterial activity against Escherichia coli ATCC 35210 incubated for 24 hrs followed by serial sub-cultivation for 24 hrs by microdilution; format: functional; conditions: ATCC 35210, 24 h
# In short: (§3)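 MBC: after the 24 h LB broth microdilution (1.0 × 10⁴ CFU per well, 160 rpm), wells were serially sub-cultured into fresh broth plates and incubated a further 24 h. MBC is the lowest concentration with no visible growth, taken as 99.5% killing of the original inoculum. Duplicate, repeated three times.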
# Listeria monocytogenes [5] = assay: Antibacterial activity against Listeria monocytogenes NCTC 7973 incubated for 24 hrs followed by serial sub-cultivation for 24 hrs by microdilution; format: functional; conditions: NCTC 7973, 24 h
# In short: as §3
# Trichoderma viride [6] = assay: Antifungal activity against Trichoderma viride IAM 5061 after 72 hrs by serial dilution technique; format: functional; conditions: IAM 5061, 72 h
# In short: as §1
# Micrococcus flavus [7] = assay: Antibacterial activity against Micrococcus flavus ATCC 10240 incubated for 24 hrs followed by serial sub-cultivation for 24 hrs by microdilution; format: functional; conditions: ATCC 10240, 24 h
# In short: as §3
# Penicillium ochrochloron [8] = assay: Antifungal activity against Penicillium ochrochloron ATCC 9112 incubated for 72 hrs followed by serial sub-cultivation for 72 hrs by serial dilution technique; format: functional; conditions: ATCC 9112, 72 h
# In short: as §2
# Trichoderma viride [9] = assay: Ratio of bifonazole to compound for Trichoderma viride IAM 5061; format: functional
# Aspergillus niger [10] = assay: Ratio of bifonazole to compound for Aspergillus niger ATCC 6275; format: functional
# Aspergillus ochraceus [11] = assay: Ratio of ketoconazole to compound for Aspergillus ochraceus ATCC 12066; format: functional
# Aspergillus flavus [12] = assay: Antifungal activity against Aspergillus flavus ATCC 9643 after 72 hrs by serial dilution technique; format: functional; conditions: ATCC 9643, 72 h
# In short: as §1
# Pseudomonas aeruginosa [13] = assay: Antibacterial activity against Pseudomonas aeruginosa ATCC 27853 incubated for 24 hrs followed by serial sub-cultivation for 24 hrs by microdilution; format: functional; conditions: ATCC 27853, 24 h
# In short: as §3
# Talaromyces funiculosus [14] = assay: Antifungal activity against Penicillium funiculosum ATCC 36839 incubated for 72 hrs followed by serial sub-cultivation for 72 hrs by serial dilution technique; format: functional; conditions: ATCC 36839, 72 h
# In short: as §2
# Talaromyces funiculosus [15] = assay: Antifungal activity against Penicillium funiculosum ATCC 36839 after 72 hrs by serial dilution technique; format: functional; conditions: ATCC 36839, 72 h
# In short: as §1
# Micrococcus flavus [16] = assay: Antibacterial activity against Micrococcus flavus ATCC 10240 after 24 hrs by microdilution method; format: functional; conditions: ATCC 10240, 24 h
# In short: (§4)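 Broth microdilution in 96-well plates. Bacterial suspensions were adjusted in sterile saline to 1.0 × 10⁵ CFU/ml, prepared daily and kept at 4 °C. Compound was added to LB broth with 1.0 × 10⁴ CFU per well and shaken at 160 rpm for 24 h at […] (so in the source). MIC is the lowest concentration with no visible growth under a binocular microscope. OD655 was also read. Duplicate, repeated three times.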
# Aspergillus ochraceus [17] = assay: Antifungal activity against Aspergillus ochraceus ATCC 12066 incubated for 72 hrs followed by serial sub-cultivation for 72 hrs by serial dilution technique; format: functional; conditions: ATCC 12066, 72 h
# In short: as §2
# Salmonella typhimurium [18] = assay: Antibacterial activity against Salmonella Typhimurium ATCC 13311 incubated for 24 hrs followed by serial sub-cultivation for 24 hrs by microdilution; format: functional, Salmonella enterica subsp. enterica serovar Typhimurium; conditions: Salmonella enterica, ATCC 13311, 24 h
# In short: as §3
# Staphylococcus aureus [19] = assay: Antibacterial activity against Staphylococcus aureus ATCC 6538 after 24 hrs by microdilution method; format: functional; conditions: ATCC 6538, 24 h
# In short: as §4
# Enterococcus faecalis [20] = assay: Antibacterial activity against Enterococcus faecalis isolated from human after 24 hrs by microdilution method; format: functional
# In short: as §4
# Aspergillus niger [21] = assay: Antifungal activity against Aspergillus niger ATCC 6275 after 72 hrs by serial dilution technique; format: functional; conditions: ATCC 6275, 72 h
# In short: as §1
# Talaromyces funiculosus [22] = assay: Ratio of bifonazole to compound for Penicillium funiculosum ATCC 36839; format: functional
# Aspergillus niger [23] = assay: Antifungal activity against Aspergillus niger ATCC 6275 incubated for 72 hrs followed by serial sub-cultivation for 72 hrs by serial dilution technique; format: functional; conditions: ATCC 6275, 72 h
# In short: as §2
# Aspergillus fumigatus [24] = assay: Antifungal activity against Aspergillus fumigatus isolated from human incubated for 72 hrs followed by serial sub-cultivation for 72 hrs by serial dilution technique; format: functional
# In short: as §2
# Salmonella typhimurium [25] = assay: Antibacterial activity against Salmonella Typhimurium ATCC 13311 after 24 hrs by microdilution method; format: functional, Salmonella enterica subsp. enterica serovar Typhimurium; conditions: Salmonella enterica, ATCC 13311, 24 h
# In short: as §4
# Listeria monocytogenes [26] = assay: Antibacterial activity against Listeria monocytogenes NCTC 7973 after 24 hrs by microdilution method; format: functional; conditions: NCTC 7973, 24 h
# In short: as §4
# Enterococcus faecalis [27] = assay: Antibacterial activity against Enterococcus faecalis isolated from human incubated for 24 hrs followed by serial sub-cultivation for 24 hrs by microdilution; format: functional
# In short: as §3
# Bacillus cereus [28] = assay: Antibacterial activity against clinical isolate of Bacillus cereus after 24 hrs by microdilution method; format: functional
# In short: as §4
# Aspergillus ochraceus [29] = assay: Ratio of bifonazole to compound for Aspergillus ochraceus ATCC 12066; format: functional
# Aspergillus flavus [30] = assay: Antifungal activity against Aspergillus flavus ATCC 9643 incubated for 72 hrs followed by serial sub-cultivation for 72 hrs by serial dilution technique; format: functional; conditions: ATCC 9643, 72 h
# In short: as §2
# Escherichia coli [31] = assay: Antibacterial activity against Escherichia coli ATCC 35210 after 24 hrs by microdilution method; format: functional; conditions: ATCC 35210, 24 h
# In short: as §4
# Penicillium ochrochloron [32] = assay: Ratio of ketoconazole to compound for Penicillium ochrochloron ATCC 9112; format: functional
# Pseudomonas aeruginosa [33] = assay: Ratio of ampicillin MIC to compound MIC for Pseudomonas aeruginosa ATCC 27853; format: functional
# Candida albicans [34] = assay: Ratio of bifonazole to compound for Candida albicans isolated from human; format: functional
# Pseudomonas aeruginosa [35] = assay: Antibacterial activity against Pseudomonas aeruginosa ATCC 27853 after 24 hrs by microdilution method; format: functional; conditions: ATCC 27853, 24 h
# In short: as §4
# Penicillium ochrochloron [36] = assay: Ratio of bifonazole to compound for Penicillium ochrochloron ATCC 9112; format: functional
# Trichoderma viride [37] = assay: Antifungal activity against Trichoderma viride IAM 5061 incubated for 72 hrs followed by serial sub-cultivation for 72 hrs by serial dilution technique; format: functional; conditions: IAM 5061, 72 h
# In short: as §2
# Candida albicans [38] = assay: Antifungal activity against Candida albicans isolated from human after 72 hrs by serial dilution technique; format: functional
# In short: as §1
# Candida albicans [39] = assay: Ratio of ketoconazole to compound for Candida albicans isolated from human; format: functional
# Aspergillus fumigatus [40] = assay: Ratio of ketoconazole to compound for Aspergillus fumigatus isolated from human; format: functional
# Aspergillus ochraceus [41] = assay: Antifungal activity against Aspergillus ochraceus ATCC 12066 after 72 hrs by serial dilution technique; format: functional; conditions: ATCC 12066, 72 h
# In short: as §1
# Staphylococcus aureus [42] = assay: Antibacterial activity against Staphylococcus aureus ATCC 6538 incubated for 24 hrs followed by serial sub-cultivation for 24 hrs by microdilution method; format: functional; conditions: ATCC 6538, 24 h
# In short: as §3
# Bacillus cereus [43] = assay: Antibacterial activity against clinical isolate of Bacillus cereus incubated for 24 hrs followed by serial sub-cultivation for 24 hrs by microdilution; format: functional
# In short: as §3
smiles,measurement,setting,value
CNc1nc(C)c(C(=O)/C=C/c2cccc(C)c2)s1,MIC,Aspergillus ochraceus [1],36.8 µM
same,MIC,Penicillium ochrochloron [2],36.8 µM
same,MFC,Candida albicans [3],73.5 µM
same,MBC,Escherichia coli [4],73.5 µM
same,MBC,Listeria monocytogenes [5],110 µM
same,MIC,Trichoderma viride [6],36.8 µM
same,MBC,Micrococcus flavus [7],91.9 µM
same,MFC,Penicillium ochrochloron [8],73.5 µM
same,Ratio,Trichoderma viride [9],10
same,Ratio,Aspergillus niger [10],10
same,Ratio,Aspergillus ochraceus [11],10
same,MIC,Aspergillus flavus [12],36.8 µM
same,MBC,Pseudomonas aeruginosa [13],91.9 µM
same,MFC,Talaromyces funiculosus [14],73.5 µM
same,MIC,Talaromyces funiculosus [15],36.8 µM
same,MIC,Micrococcus flavus [16],73.5 µM
same,MFC,Aspergillus ochraceus [17],73.5 µM
same,MBC,Salmonella typhimurium [18],91.9 µM
same,MIC,Staphylococcus aureus [19],73.5 µM
same,MIC,Enterococcus faecalis [20],55.1 µM
same,MIC,Aspergillus niger [21],37.8 µM
same,Ratio,Talaromyces funiculosus [22],10
same,MFC,Aspergillus niger [23],73.5 µM
same,MFC,Aspergillus fumigatus [24],73.5 µM
same,MIC,Salmonella typhimurium [25],73.5 µM
same,MIC,Listeria monocytogenes [26],110 µM
same,MBC,Enterococcus faecalis [27],73.5 µM
same,MIC,Bacillus cereus [28],73.5 µM
same,Ratio,Aspergillus ochraceus [29],10
same,MFC,Aspergillus flavus [30],91.9 µM
same,MIC,Escherichia coli [31],55.1 µM
same,Ratio,Penicillium ochrochloron [32],10
same,Ratio,Pseudomonas aeruginosa [33],10
same,Ratio,Candida albicans [34],10
same,MIC,Pseudomonas aeruginosa [35],73.5 µM
same,Ratio,Penicillium ochrochloron [36],10
same,MFC,Trichoderma viride [37],73.5 µM
same,MIC,Candida albicans [38],55.1 µM
same,Ratio,Candida albicans [39],10
same,Ratio,Aspergillus fumigatus [40],10
same,MIC,Aspergillus ochraceus [41],36.8 µM
same,MBC,Staphylococcus aureus [42],110 µM
same,MBC,Bacillus cereus [43],91.9 µM
